Results: ChEMBL document CHEMBL1134236, “Anti-MRSA cephems. Part 1: C-3 substituted thiopyridinium derivatives” (Bioorg Med Chem Lett, 2001)
pIC50: −log10 of the molar value. In brackets after ≈: the same amount, converted by molar mass.

Tests used:
[1] = test system: Staphylococcus aureus; experiment: Dose required for protective activity against methicillin-resistant Staphylococcus aureus (MRSA) A27223 in mouse following i.m. administration.; details: im, read-out: PD50
[2] = test system: Staphylococcus aureus; experiment: Minimum inhibitory concentration against methicillin-resistant Staphylococcus aureus (MRSA) A27223; assay type: functional
How it was run: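 Broth microdilution per NCCLS in Mueller-Hinton broth with 2% NaCl. Inoculum about 5×10⁵ CFU/mL, incubated at 35 °C for 24 h. MIC is the lowest drug concentration that inhibits all visible growth.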

[3] = test system: Staphylococcus aureus; experiment: Minimum inhibitory concentration against methicillin-resistant Staphylococcus aureus (MRSA) A27223 in the presence of 50% calf serum.; assay type: functional
How it was run: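 NCCLS broth MIC in Mueller-Hinton broth with 2% NaCl plus 50% calf serum. Inoculum about 5×10⁵ CFU/mL, incubated at 35 °C for 24 h. Read as the lowest concentration with no visible growth.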

[4] = Concentration required for the inhibitory activity against PBP2a
[5] = test system: Staphylococcus aureus; experiment: Concentration required for 90% inhibitory activity against methicillin-resistant Staphylococcus aureus; assay type: functional
How it was run: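 Panel of 58 MRSA strains tested by NCCLS broth method in Mueller-Hinton broth with 2% NaCl. Inoculum about 5×10⁵ CFU/mL, 35 °C for 24 h. MICs read as no visible growth, and MIC90 derived across the panel.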

[6] = test system: Enterococcus faecium; experiment: Minimum inhibitory concentration against Enterococcus faecium Amp. R. Vanco. S A28156; assay type: functional
How it was run: (§1)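 Broth dilution MIC under standard NCCLS-recommended conditions. The MIC was read as the lowest drug concentration giving no visible growth. Where the line states it, 50% calf serum was added.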

[7] = test system: Enterococcus faecalis; experiment: Minimum inhibitory concentration against Enterococcus faecalis A20688; assay type: functional
How it was run: as §1

[8] = test system: Staphylococcus aureus; experiment: Minimum inhibitory concentration against Staphylococcus aureus A9606 with 50% calf serum; assay type: functional
How it was run: as §1

[9] = test system: Staphylococcus aureus; experiment: Minimum inhibitory concentration against Staphylococcus aureus / Homo MR A27295; assay type: functional
How it was run: (§2)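 Broth MIC under NCCLS standard conditions in Mueller-Hinton broth plus 2% NaCl. Inoculum was about 5×10⁵ CFU/mL, incubated at 35 °C for 24 h. The endpoint was the lowest drug concentration inhibiting all visible growth. Where the line states it, 50% calf serum was added.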

[10] = test system: Staphylococcus haemolyticus; experiment: Minimum inhibitory concentration against Staphylococcus haemolyticus A21638; assay type: functional
How it was run: as §1

[11] = test system: Staphylococcus aureus; experiment: Minimum inhibitory concentration against Staphylococcus aureus / Homo MR A27226; assay type: functional
How it was run: as §2

[12] = test system: Streptococcus pneumoniae; experiment: Minimum inhibitory concentration against penicillin resistant Streptococcus pneumoniae A28272; assay type: functional
[13] = test system: Staphylococcus epidermidis; experiment: Minimum inhibitory concentration against Staphylococcus epidermidis A24548; assay type: functional
How it was run: as §1

[14] = test system: Staphylococcus epidermidis; experiment: Minimum inhibitory concentration against Staphylococcus epidermidis / MR A25783; assay type: functional
How it was run: as §1

[15] = test system: Staphylococcus aureus; experiment: Minimum inhibitory concentration against Staphylococcus aureus / + 50% calf serum A27223; assay type: functional
How it was run: as §2

[16] = test system: Staphylococcus aureus; experiment: Minimum inhibitory concentration against Staphylococcus aureus / Pen.- A9497; assay type: functional
How it was run: as §1

[17] = test system: Staphylococcus aureus; experiment: Minimum inhibitory concentration against Staphylococcus aureus / Hetero MR A27217; assay type: functional
How it was run: as §2

[18] = test system: Streptococcus pyogenes; experiment: Minimum inhibitory concentration against Streptococcus pyogenes Todd Hewitt A9604; assay type: functional
How it was run: as §1

[19] = test system: Staphylococcus haemolyticus; experiment: Minimum inhibitory concentration against Staphylococcus haemolyticus / Homo MR A27229; assay type: functional
How it was run: as §1

[20] = test system: Enterococcus faecalis; experiment: Minimum inhibitory concentration against Enterococcus faecalis A20688 with 50% calf serum; assay type: functional
How it was run: as §1

[21] = test system: Staphylococcus aureus; experiment: Minimum inhibitory concentration against Staphylococcus aureus / Homo MR A27223; assay type: functional
How it was run: as §2

[22] = test system: Staphylococcus aureus; experiment: Minimum inhibitory concentration against Staphylococcus aureus / Hetero MR A27218; assay type: functional
How it was run: as §2

[23] = test system: Streptococcus pneumoniae; experiment: Minimum inhibitory concentration against Streptococcus pneumoniae / Pen.I A27881; assay type: functional
How it was run: as §1

[24] = test system: Staphylococcus aureus; experiment: Minimum inhibitory concentration against Staphylococcus aureus / Pen.+ A9606; assay type: functional
How it was run: as §1

[25] = test system: Staphylococcus aureus; experiment: Minimum inhibitory concentration against Staphylococcus aureus / MR. P- A27225; assay type: functional
How it was run: as §2

[26] = test system: Staphylococcus aureus; experiment: Minimum inhibitory concentration against Staphylococcus aureus A27218 with 50% calf serum; assay type: functional
How it was run: as §2

[27] = test system: Staphylococcus epidermidis; experiment: Minimum inhibitory concentration against Staphylococcus epidermidis / Imipenem A27368; assay type: functional
How it was run: as §1

[28] = test system: Staphylococcus aureus; experiment: Minimum inhibitory concentration against Staphylococcus aureus A20241 /MS/Pen.; assay type: functional
How it was run: as §1

[29] = test system: Enterococcus faecium; experiment: Minimum inhibitory concentration against Enterococcus faecium A24885; assay type: functional
How it was run: as §1

[30] = test system: Staphylococcus aureus; experiment: Minimum inhibitory concentration against Staphylococcus aureus / Homo MR A27621; assay type: functional
How it was run: as §2

Which results are given for CCCC[n+]1c(C)cc(SCC2=C(C(=O)[O-])N3C(=O)[C@@H](NC(=O)CSc4cc(Cl)ccc4Cl)[C@H]3SC2)cc1CCC(=O)O?
ED50 [1]: > 23 mg/kg; MIC [2]: 4 µg/mL (≈ 5.84 µM); MIC [3]: 8 µg/mL

Which ED50 [1] does the source give for NCCC[n+]1ccc(SCC2=C(C(=O)O)N3C(=O)[C@@H](NC(=O)CSc4cc(Cl)nc(Cl)c4)[C@H]3SC2)cc1CCCC(=O)O.O=C(O)C(F)(F)F.O=C([O-])C(F)(F)F here?
Its ED50 is 4.3 mg/kg.

What about the MIC [2] of the same molecule?
The MIC was 2 µg/mL.

What about the MIC [3] of the same molecule?
The MIC was 4 µg/mL.

What does the source list for Cc1cc(SCC2=C(C(=O)[O-])N3C(=O)[C@@H](NC(=O)CSc4cc(Cl)ccc4Cl)[C@H]3SC2)cc(CCC(=O)O)[n+]1CCc1cccs1?
ED50 [1]: > 23 mg/kg; MIC [2]: 4 µg/mL (≈ 5.41 µM); MIC [3]: 8 µg/mL

With NC(CCC[n+]1ccc(SCC2=C(C(=O)[O-])N3C(=O)[C@@H](NC(=O)CSc4cc(Cl)ccc4Cl)[C@H]3SC2)cc1)C(=O)O (stereo partly drawn) as the molecule, how does the pIC50 [4] read?
Its pIC50 is 5.55.

And the ED50 [1]?
Its ED50 is 4.1 mg/kg.

And the MIC90 [5]?
The MIC90 was 3.5 µg/mL (≈ 5.32 µM).

What about the MIC [2] of the same molecule?
Its MIC is 1 µg/mL (≈ 1.52 µM).

What about the MIC [3] of the same molecule?
Its MIC is 4 µg/mL.

Which results are given for Cl.NCCC[n+]1ccc(SCC2=C(C(=O)O)N3C(=O)[C@@H](NC(=O)CSc4cc(Cl)ccc4Cl)[C@H]3SC2)cc1.[Cl-]?
pIC50 [4]: 5.92; ED50 [1]: 1.4 mg/kg; MIC90 [5]: 2 µg/mL; MIC [2]: 0.125 µg/mL; MIC [3]: 2 µg/mL

For Cc1cc(SCC2=C(C(=O)[O-])N3C(=O)[C@@H](NC(=O)CSc4cc(Cl)ccc4Cl)[C@H]3SC2)cc(CCC(=O)O)[n+]1-c1cccc(O)c1, which ED50 [1] is on record?
The ED50 was greater than 25 mg/kg.

And the MIC [2]?
Its MIC is 4 µg/mL (≈ 5.55 µM).

And the MIC [3]?
Its MIC is 8 µg/mL.

What does the source list for CSCCC[n+]1c(C)cc(SCC2=C(C(=O)[O-])N3C(=O)[C@@H](NC(=O)CSc4cc(Cl)ccc4Cl)[C@H]3SC2)cc1CCC(=O)O?
ED50 [1]: > 25 mg/kg; MIC [2]: 2 µg/mL (≈ 2.79 µM); MIC [3]: 4 µg/mL

Which results are given for NCCC[n+]1ccc(SCC2=C(C(=O)O)N3C(=O)[C@@H](NC(=O)CSc4cc(Cl)ccc4Cl)[C@H]3SC2)cc1CCCC(=O)O.O=C(O)C(F)(F)F.O=C([O-])C(F)(F)F?
MIC [6]: 32 µg/mL; MIC [7]: 0.25 µg/mL; MIC [8]: 0.25 µg/mL; MIC [9]: 1 µg/mL; pIC50 [4]: 5.47; ED50 [1]: 5.1 mg/kg; MIC [10]: 0.03 µg/mL; MIC90 [5]: 4 µg/mL; MIC [11]: 0.25 µg/mL; MIC [12]: 0.06 µg/mL; MIC [13]: 0.015 µg/mL; MIC [14]: 0.03 µg/mL; MIC [15]: 2 µg/mL; MIC [16]: 0.001 µg/mL; MIC [17]: 0.25 µg/mL; MIC [2]: 0.5 µg/mL; MIC [18]: 0.0005 µg/mL; MIC [19]: 1 µg/mL; MIC [20]: 1 µg/mL; MIC [21]: 0.5 µg/mL; MIC [22]: 0.5 µg/mL; MIC [3]: 4 µg/mL; MIC [23]: 0.007 µg/mL; MIC [24]: 0.06 µg/mL; MIC [25]: 0.5 µg/mL; MIC [26]: 0.5 µg/mL; MIC [27]: 0.125 µg/mL; MIC [28]: 0.06 µg/mL; MIC [29]: 1 µg/mL; MIC [30]: 0.5 µg/mL

With Cc1cc(SCC2=C(C(=O)[O-])N3C(=O)[C@@H](NC(=O)CSc4cc(Cl)ccc4Cl)[C@H]3SC2)cc(CCC(=O)O)[n+]1C[C@@H](O)[C@H](O)[C@@H](O)C(O)O as the molecule, how does the ED50 [1] read?
The ED50 was greater than 20 mg/kg.

What about the MIC [2] of the same molecule?
Its MIC is 8 µg/mL (≈ 10.3 µM).

And the MIC [3]?
Its MIC is 16 µg/mL.
